Converted amounts (≈) assume the structure as drawn.
Assays:
[1] = molecular target: T1, Beta-lactamase (Klebsiella oxytoca) (UniProt Q8RT60); assay: Hydrolysis rate by beta-lactamase of Klebsiella sp. 363 relative to cephaloridine (100)
T1 sequence (whole entry): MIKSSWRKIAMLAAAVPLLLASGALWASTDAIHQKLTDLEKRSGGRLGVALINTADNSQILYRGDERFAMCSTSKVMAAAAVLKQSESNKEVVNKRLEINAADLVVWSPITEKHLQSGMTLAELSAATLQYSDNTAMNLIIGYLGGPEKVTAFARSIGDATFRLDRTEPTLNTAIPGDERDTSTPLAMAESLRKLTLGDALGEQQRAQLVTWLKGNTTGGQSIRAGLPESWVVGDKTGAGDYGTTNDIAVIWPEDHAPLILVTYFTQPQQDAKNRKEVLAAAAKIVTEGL
Summary of the method: (§1)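 Constitutive producers were grown statically in nutrient phosphate broth at 37 °C for 16 h, then sonicated. Enzyme was partially purified on DEAE-Sephadex A-25 (phosphate gradient, 0.01 M pH 8.0 to 0.5 M pH 6.2). Assay conditions: 0.1 M potassium phosphate pH 7.0, 30 °C, 0.001% gelatin in enzyme diluent, 100 μM final substrate. Hydrolysis rate was taken from the slope of UV absorbance decrease, with cephaloridine set to 100.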

[2] = molecular target: Beta-lactamase (Escherichia coli K-12) (UniProt P00811); assay: Hydrolysis rate by the beta-lactamase from Escherichia coli 6 relative to cephaloridine.
Chain of Beta-lactamase (Escherichia coli K-12) (P00811 whole entry): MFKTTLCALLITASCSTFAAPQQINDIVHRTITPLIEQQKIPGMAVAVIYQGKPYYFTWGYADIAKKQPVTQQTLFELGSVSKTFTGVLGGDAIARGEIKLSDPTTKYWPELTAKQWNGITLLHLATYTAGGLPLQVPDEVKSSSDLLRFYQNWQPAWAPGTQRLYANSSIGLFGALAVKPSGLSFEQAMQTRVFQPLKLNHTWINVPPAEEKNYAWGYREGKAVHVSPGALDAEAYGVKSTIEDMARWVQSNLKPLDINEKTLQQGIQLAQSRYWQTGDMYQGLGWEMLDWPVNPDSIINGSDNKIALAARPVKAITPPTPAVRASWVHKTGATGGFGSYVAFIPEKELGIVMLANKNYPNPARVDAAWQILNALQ
Summary of the method: (§2)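 Cells were grown statically in nutrient phosphate broth for 16 h at 37 °C and disrupted ultrasonically. β-lactamase was partially purified on CM-Sephadex C-50. Substrate (100 μM final) was hydrolysed in 0.1 M potassium phosphate pH 7.0 at 30 °C, with the enzyme diluted in buffer containing 0.001% gelatin. Rate came from the slope of UV optical density decrease and was expressed relative to cephaloridine = 100.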

[3] = molecular target: Beta-lactamase TEM (Escherichia coli) (UniProt P62593); assay: Hydrolysis rate by the beta-lactamase from Escherichia coli W3110 RTEM relative to cephaloridine.; summary of the method: as §1
Chain of Beta-lactamase TEM (Escherichia coli) (P62593 whole entry): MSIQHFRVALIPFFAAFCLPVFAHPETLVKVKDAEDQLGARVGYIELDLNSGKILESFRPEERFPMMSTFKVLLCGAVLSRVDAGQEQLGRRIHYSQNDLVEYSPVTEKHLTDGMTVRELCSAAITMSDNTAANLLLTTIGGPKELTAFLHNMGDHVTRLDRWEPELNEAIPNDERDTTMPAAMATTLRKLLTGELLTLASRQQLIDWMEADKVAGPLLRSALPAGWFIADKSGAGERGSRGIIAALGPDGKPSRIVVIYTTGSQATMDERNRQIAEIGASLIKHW

Klebsiella pneumoniae [4] = assay: Inhibitory concentration of compound was tested against gram negative Klebsiella pneumoniae.; type: functional
Summary of the method: (§3)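 MIC by agar dilution on sensitivity test agar with serial twofold antibiotic dilutions. The inoculum was an overnight tryptose broth culture diluted to about 10⁶ cells/mL. Plates were incubated at 37 °C for 18-20 h. MIC was the lowest concentration inhibiting visible growth.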

Escherichia coli [5] = assay: Inhibitory concentration of compound was tested against gram negative Escherichia coli NIH JC-2.; type: functional; summary of the method: as §3
[6] = system: Beta-lactamase (Proteus vulgaris); assay: Hydrolysis rate by the beta-lactamase from Proteus vulgaris 31 relative to cephaloridine.
Proteus mirabilis = assay: Inhibitory concentration of compound was tested against gram negative Proteus mirabilis PR-4.; type: functional; summary of the method: as §3
Klebsiella pneumoniae [7] = assay: (§4) Inhibitory concentration of compound was tested against gram negative Klebsiella sp 363.; type: functional; summary of the method: as §3
Escherichia coli [8] = assay: Inhibitory concentration of compound was tested against gram negative Escherichia coli 73.; type: functional; summary of the method: as §3
Escherichia coli [9] = assay: Inhibitory concentration of compound was tested against gram negative Escherichia coli H organism.; type: functional; summary of the method: as §3
Klebsiella = assay: as §4; type: functional; summary of the method: as §3
[10] = molecular target: Beta-lactamase (Enterobacter cloacae) (UniProt P05364); assay: Hydrolysis rate by the beta-lactamase from Enterobacter cloacae 214 relative to cephaloridine (100); c= Hydrolysis was not detected; summary of the method: as §2
Chain of Beta-lactamase (Enterobacter cloacae) (P05364 21-381 limits assumed): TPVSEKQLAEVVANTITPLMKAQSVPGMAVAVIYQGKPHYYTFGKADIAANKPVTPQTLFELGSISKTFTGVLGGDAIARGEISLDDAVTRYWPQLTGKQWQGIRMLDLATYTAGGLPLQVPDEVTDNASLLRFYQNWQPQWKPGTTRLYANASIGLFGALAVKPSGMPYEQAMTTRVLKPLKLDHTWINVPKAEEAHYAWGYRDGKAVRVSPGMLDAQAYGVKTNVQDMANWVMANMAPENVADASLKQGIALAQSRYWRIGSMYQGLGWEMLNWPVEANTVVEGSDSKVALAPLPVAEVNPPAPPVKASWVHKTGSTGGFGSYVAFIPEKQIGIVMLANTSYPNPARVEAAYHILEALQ

[11] = molecular target: Beta-lactamase (Escherichia coli K-12) (UniProt P00811); assay: Hydrolysis rate by the beta-lactamase from Escherichia coli 6 relative to cephaloridine (100); c= Hydrolysis was not detected; summary of the method: as §2

| Structure (SMILES) | Relative hydrolysis rate [1] | Relative hydrolysis rate [2] | Relative hydrolysis rate [3] | MIC (Klebsiella pneumoniae [4]) [µg/mL] | MIC (Escherichia coli [5]) [µg/mL] | Relative hydrolysis rate [6] | MIC (Proteus mirabilis) [µg/mL] | MIC (Klebsiella pneumoniae [7]) [µg/mL] | MIC (Escherichia coli [8]) [µg/mL] | MIC (Escherichia coli [9]) [µg/mL] | MIC (Klebsiella) [µg/mL] | Relative hydrolysis rate [10] | Relative hydrolysis rate [11] |
| --- | --- | --- | --- | --- | --- | --- | --- | --- | --- | --- | --- | --- | --- |
| Cn1nnnc1SCC1=C(C(=O)O)N2C(=O)C(NC(=O)Cc3csc(N)n3)C2SC1 (stereo unspecified) | 4.1 | 120 | 17 | 0.1 (≈ 0.213 µM) | 0.1 (≈ 0.213 µM) | 250 | 0.1 (≈ 0.213 µM) | 6.25 (≈ 13.3 µM) | 1.56 (≈ 3.33 µM) | 0.05 (≈ 0.107 µM) | – | – | – |
| CCN1CCN(C(=O)NC(C(=O)NC2C(=O)N3C(C(=O)O)=C(CSc4nnnn4C)COC23)c2ccc(OC(N)=O)cc2)C(=O)C1=O (stereo unspecified) | 0.69 | 10 | 110 | ≤ 0.013 | ≤ 0.013 | 34 | 0.2 (≈ 0.297 µM) | 12.5 (≈ 18.6 µM) | 12.5 (≈ 18.6 µM) | ≤ 0.013 | – | – | – |
| Cn1nnnc1SCC1=C(C(=O)O)N2C(=O)C(NC(=O)Cc3csc(N)n3)C2OC1 (stereo unspecified) | 240 | 360 | 350 | 0.2 (≈ 0.442 µM) | 0.2 (≈ 0.442 µM) | 770 | 0.2 (≈ 0.442 µM) | > 100 | > 100 | 0.1 (≈ 0.221 µM) | – | – | – |
| Cn1nnnc1SCC1=C(C(=O)O)N2C(=O)C(NC(=O)C(O)c3ccccc3)C2SC1 (stereo unspecified) | 130 | 14 | 55 | 0.39 (≈ 0.843 µM) | 0.39 (≈ 0.843 µM) | – | 0.78 (≈ 1.69 µM) | > 100 | 25 (≈ 54.1 µM) | 0.2 (≈ 0.432 µM) | – | – | – |
| Cc1nnc(SCC2=C(C(=O)O)N3C(=O)C(NC(=O)Cn4cnnn4)C3SC2)s1 (stereo unspecified) | – | – | – | – | 1.56 (≈ 3.43 µM) | – | – | – | 25 (≈ 55 µM) | 1.56 (≈ 3.43 µM) | > 100 | – | – |
| CC1=C(C(=O)O)N2C(=O)[C@@H](NC(=O)[C@H](N)c3ccccc3)[C@H]2SC1 | – | 57 | 0.75 | – | – | – | – | – | – | – | – | – | – |
| CCN1CCN(C(=O)NC(C(=O)NC2C(=O)N3C(C(=O)O)=C(CSc4nnnn4C)CSC23)c2ccc(OC(N)=O)cc2)C(=O)C1=O (stereo unspecified) | 3.1 | 5.1 | 59 | 0.05 (≈ 0.0726 µM) | 0.1 (≈ 0.145 µM) | 16 | 1.56 (≈ 2.27 µM) | > 100 | 12.5 (≈ 18.2 µM) | ≤ 0.013 | – | – | – |
| CC1=C(C(=O)O)N2C(=O)C(NC(=O)CSC(F)(F)F)C2OC1 (stereo unspecified) | 100 | 910 | 18 | 6.25 (≈ 18.4 µM) | 6.25 (≈ 18.4 µM) | 500 | 25 (≈ 73.5 µM) | > 100 | 100 (≈ 294 µM) | 3.13 (≈ 9.2 µM) | – | – | – |
| Cn1nnnc1SCC1=C(C(=O)O)N2C(=O)C(NC(=O)Cc3ccc(O)cc3)C2SC1 (stereo unspecified) | 120 | 360 | 39 | 1.56 (≈ 3.37 µM) | 3.13 (≈ 6.77 µM) | 410 | 1.56 (≈ 3.37 µM) | 100 (≈ 216 µM) | 25 (≈ 54.1 µM) | 0.78 (≈ 1.69 µM) | – | – | – |
| Cc1nnc(SCC2=C(C(=O)O)N3C(=O)C(NC(=O)Cn4cnnn4)C3OC2)s1 (stereo unspecified) | 380 | 150 | 620 | 1.56 (≈ 3.56 µM) | 0.78 (≈ 1.78 µM) | 1200 | 1.56 (≈ 3.56 µM) | > 100 | > 100 | 0.78 (≈ 1.78 µM) | – | – | – |
| Cn1nnnc1SCC1=C(C(=O)O)N2C(=O)C(NC(=O)C(O)c3ccccc3)C2OC1 (stereo unspecified) | 360 | 39 | 370 | 0.05 (≈ 0.112 µM) | 0.05 (≈ 0.112 µM) | 300 | 0.1 (≈ 0.224 µM) | 100 (≈ 224 µM) | > 100 | 0.05 (≈ 0.112 µM) | – | – | – |
| Cn1nnnc1SCC1=C(C(=O)O)N2C(=O)C(NC(=O)/C(=N\O)c3ccc(NS(C)(=O)=O)cc3)C2SC1 (stereo unspecified) | 35 | 2.2 | 34 | 1.56 (≈ 2.74 µM) | 0.78 (≈ 1.37 µM) | 170 | 6.25 (≈ 11 µM) | > 100 | 50 (≈ 87.9 µM) | 0.78 (≈ 1.37 µM) | – | – | – |
| Cn1nnnc1SCC1=C(C(=O)O)N2C(=O)C(NC(=O)/C(=N\O)c3ccc(NS(C)(=O)=O)cc3)C2OC1 (stereo unspecified) | 350 | 5.5 | 290 | 0.78 (≈ 1.41 µM) | 0.78 (≈ 1.41 µM) | 330 | 1.56 (≈ 2.82 µM) | > 100 | > 100 | 0.78 (≈ 1.41 µM) | – | – | – |
| Cn1nnnc1SCC1=C(C(=O)O)N2C(=O)C(NC(=O)Cc3ccc(O)cc3)C2OC1 (stereo unspecified) | 630 | 1200 | 560 | 0.78 (≈ 1.75 µM) | 0.78 (≈ 1.75 µM) | 710 | 0.39 (≈ 0.874 µM) | > 100 | > 100 | 0.39 (≈ 0.874 µM) | – | – | – |
| Cn1nnnc1SCC1=C(C(=O)O)N2C(=O)C(NC(=O)C(C(=O)O)c3ccc(O)cc3)C2OC1 (stereo unspecified) | 80 | – | 19 | 0.2 (≈ 0.408 µM) | 0.2 (≈ 0.408 µM) | 86 | 0.39 (≈ 0.795 µM) | 100 (≈ 204 µM) | 50 (≈ 102 µM) | 0.2 (≈ 0.408 µM) | – | Hydrolysis not detected | Hydrolysis not detected |
